Sampled rows, rich in hits. Any-hit rate of the full collection: about 12%.
ABCG2 inh: blocks JC-1 efflux by human ABCG2 transporter. Q9UNQ0. IgMXP3 cells, flow cytometry. inhibition, % at 6.6 µM. 190,000 compounds, 0.1% hits;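 active = inhibition above 80%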;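 also: 0% = DMSO and 100% = nicardipine control wells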
Target sequence (Q9UNQ0 whole entry, looked up): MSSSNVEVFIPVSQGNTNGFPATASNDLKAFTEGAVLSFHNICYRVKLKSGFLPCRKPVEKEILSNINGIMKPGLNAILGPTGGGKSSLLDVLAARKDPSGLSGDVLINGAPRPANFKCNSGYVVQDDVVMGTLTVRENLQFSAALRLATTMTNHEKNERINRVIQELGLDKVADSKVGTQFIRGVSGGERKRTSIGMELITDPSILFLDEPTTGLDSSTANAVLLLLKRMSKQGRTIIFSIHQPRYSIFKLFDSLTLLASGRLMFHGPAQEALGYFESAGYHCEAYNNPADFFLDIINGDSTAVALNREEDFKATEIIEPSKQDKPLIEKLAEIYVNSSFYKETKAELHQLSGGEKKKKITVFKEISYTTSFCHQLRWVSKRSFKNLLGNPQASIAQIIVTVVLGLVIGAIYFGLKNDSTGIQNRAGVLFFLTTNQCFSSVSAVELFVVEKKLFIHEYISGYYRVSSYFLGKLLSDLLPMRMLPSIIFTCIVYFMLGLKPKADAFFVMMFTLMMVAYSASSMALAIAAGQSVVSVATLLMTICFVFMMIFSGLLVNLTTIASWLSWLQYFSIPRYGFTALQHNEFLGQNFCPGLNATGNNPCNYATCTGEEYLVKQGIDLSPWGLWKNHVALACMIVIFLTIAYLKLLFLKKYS
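System: two drug-resistant human cell lines, ABCG2 and ABCB1; controls: nicardipine high and DMSO low controls; times: 10 min exposure at 25 °C with rotation, no wash; detection: flow cytometry of retained JC-1 fluorescence; read-out basis: percent efflux inhibition, scaled nicardipine 100% to DMSO 0%; doses: one concentration, 6.6 µM final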
Lmaj promast: inhibitors of Leishmania major promastigote growth; Leishmania major promastigotes, resazurin fluorescence viability; inhibition, % at 10 µM; 200,000 compounds, 9% hits; AID 1063; in the data active = inhibition above about 50%;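 also: promastigotes grown with compound for 44 hours at 28 °C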
ABCB1 inh: human ABCB1 inhibition, ABCG2 as counter-screen; P08183; CCRF-Adr cells, JC-1 efflux, flow cytometry; inhibition, % at 6.6 µM; 190,000 compounds, 0.067% hits; AID 1326; in the data active = inhibition above about 40%;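 also: 0% = vehicle and 100% = reference inhibitor; higher value means more JC-1 retained so stronger ABCB1 efflux block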
WT yeast gro inh: growth inhibition of WT yeast, mitochondrial fusion screen; mitochondrial fusion phenotypic screen, WT strain; inhibition, % at 10 µM; 190,000 compounds, 2.1% hits; AID 1362; in the data active = inhibition above about 58%; tested in S. cerevisiae
RAM inhibit: inhibitors of the yeast RAM network. S. cerevisiae dse1pr::URA3 reporter, 5-FOA growth OD615, 2 d; analog-sensitive cbk1-as2 kinase mutant strain. inhibition, % at 50 µM. 190,000 compounds, 1.8% hits. AID 868;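 active = inhibition above a set limit, 3 SD over mean compound inhibition, cut at about 8.4% in these data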;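 also: 0% = DMSO-only wells with no growth and 100% = 10 µM 1-NA-PP1 full growth; inhibition rescues growth on 5-FOA so higher OD means more RAM inhibition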
Starred values were filed as active, the others as inactive; . = no result given.

SMILES | ABCG2 inh | Lmaj promast | ABCB1 inh | WT yeast gro inh | RAM inhibit
Fc1ccc(C(OCCN2CCCC2)c2ccc(Br)cc2)cc1 (centres undefined) | 1.3 | 99.6* | 0.4 | 20.7 | 0.3
COC(=O)C1=C(N)Oc2cc(C)oc(=O)c2C12C(=O)Nc1ccccc12 (centres undefined) | 0.3 | 16.2 | -0.3 | -0.6 | 3.4
COc1cc(CN2CCN(C(=O)COc3ccccc3)CC2)cc(OC)c1OC | 0.8 | -4.4 | 0.4 | 4.9 | 0.4
Cc1oc(-c2ccccc2Cl)nc1CN1C(=O)CN=C(c2ccccc2)c2ccccc21 | 9.7 | 34.2 | 7.1 | 70.7* | -0.7
COc1ccc(CN2CCN(C(=O)COc3cccc(C)c3)CC2)c(OC)c1 | 3.4 | 62.2* | 1.4 | 4.5 | 2.1
O=C(COc1ccc2ccccc2c1)N1CCN(CC2CC3C=CC2C3)CC1 (centres undefined) | -0.7 | 57.6* | 0.0 | -3.2 | 2.4
COc1cccc(C(=O)C2CCCN(Cc3ccc4nonc4c3)C2)c1 (centres undefined) | 5.0 | 88.7* | 2.2 | 23.2 | 0.6
Cc1ccccc1-n1c(O)c(C=Nc2ccc(N(C)C)cc2)c(=O)[nH]c1=O | 2.1 | 57.9* | 1.4 | -5.4 | 2.9
[N-]=[N+]=CC(=O)OC[C@H](N)C(=O)O | 0.0 | -8.0 | 0.0 | 2.1 | 1.7
CCc1ccc(CN2CCN(Cc3ccc(SC)cc3)CC2)cc1 | 7.2 | 89.3* | 0.2 | 47.7 | -1.1
Cn1c(NN=O)nc2ccccc21 | 0.5 | 97.4* | 0.0 | -15.0 | 2.1
COc1ccc(C(O)c2ccccc2OP(=O)(N(C)C)N(C)C)cc1 (centres undefined) | 8.7 | 66.3* | -0.4 | -10.2 | 3.3
COc1cccc(NC(=O)N2CCC3(CC2)OCCO3)c1 | -0.4 | 3.6 | -0.4 | -4.1 | -0.8
CCOC(=O)N(CC)c1ccc(C(O)(C(=O)OC)C(F)(F)F)cc1 (centres undefined) | 1.2 | 91.2* | 0.4 | -5.0 | 0.6
O=C1CN(C(=O)CN2CCCCC2)C(c2ccccc2)c2cc(Br)ccc2N1 (centres undefined) | 2.6 | 98.3* | 0.7 | 16.4 | -0.1
CSc1ccc(CN2CCN(C(=O)COc3ccc(C)cc3)CC2)cc1 | -0.3 | 87.1* | 0.1 | 29.9 | 2.6
CSc1ccccc1C(=O)C1CCCN(Cc2ccccn2)C1 (centres undefined) | 7.0 | 1.2 | 2.4 | 11.6 | -0.5
CN1CCN(Cc2nc3ccccc3n2C)CC1 | 2.2 | -8.1 | 0.7 | -20.2 | 1.1
Fc1ccc(C(OCCN2CCCC2)c2ccc(F)cc2)cc1 | 4.8 | 90.5* | 0.3 | 2.9 | 0.8
CNS(=O)(=O)c1ccc(N=Cc2c(O)n(-c3ccccc3)c(=O)[nH]c2=O)cc1 | 1.2 | -6.8 | -0.1 | -23.4 | 9.4*
Cc1cccc(OCC(=O)N2CCN(Cc3ccc4c(c3)OCO4)CC2)c1 | -1.6 | 83.0* | -1.0 | 4.0 | 0.8
[N-]=[N+]=NC1C[C@H](n2ccc(=O)[nH]c2=O)O[C@@H]1CO (some centres undefined) | -1.1 | -2.0 | -0.3 | -4.3 | -0.8
O=P(C(=Nc1ccc(Cl)cc1)N1CCOCC1)(N1CCOCC1)N1CCOCC1 | 3.2 | -4.6 | 1.3 | 8.0 | -0.5
CC(=O)OC1(c2ccccc2)CC(C(C)(C)C)CN(C(C)(C)C)C1 (centres undefined) | 0.6 | -3.8 | 0.2 | -5.0 | 1.3
C=CCN1C(=O)NC(=O)/C(=C/c2ccc(N(C)C)c(Br)c2)C1=O | -0.9 | -2.0 | -0.4 | -11.7 | 1.7
SMILES | ABCG2 inh | Lmaj promast | ABCB1 inh | WT yeast gro inh | RAM inhibit
O=c1[nH]c(O)c(N=Nc2ccc3c(c2)OCCO3)c(=O)[nH]1 | 36.6 | 30.5 | 0.6 | 26.4 | 1.1
O=C(COc1ccccc1)N1CCN(C2CCCC2)CC1 | -4.9 | 84.9* | -0.4 | -10.0 | 0.7
CC1CN=C(NCc2ccc(F)cc2)S1 (centres undefined) | -0.7 | -2.8 | -0.2 | 2.8 | -0.4
O=[N+]([O-])c1cc2c(cc1CNCCc1ccc3c(c1)OCO3)OCO2 | 43.7 | -4.8 | 1.4 | -3.8 | 1.5
CN(C)c1ccc(-[n+]2c(-c3ccccc3)cc(-c3ccccc3)cc2-c2ccccc2)cc1 | -6.3 | 100.4* | 0.1 | 77.0* | 1.5
CCCCCCn1c(O)c(C=NC2CCN(Cc3ccccc3)CC2)c(=O)[nH]c1=O | 2.4 | 54.1* | 1.1 | 16.9 | 0.6
Cc1cccc(NC(=O)C(C)N2CC=C(c3ccccc3)CC2)c1 (centres undefined) | 1.4 | 3.8 | 0.6 | 12.9 | 0.1
CN1CCN(CCC(C#N)(c2ccccc2)c2ccccc2)CC1 | 2.5 | 79.2* | 0.7 | 4.6 | -0.2
CCN(CC)c1ccc(N=Cc2c(O)n(-c3ccc(OC)cc3)c(=O)[nH]c2=O)cc1 | 1.5 | 11.8 | 1.0 | 13.0 | 3.9
O=C1NC(=O)C(=Cc2ccc(OCC(=O)N3CCOCC3)cc2)C(=O)N1 | -10.2 | 54.1* | -1.8 | -19.2 | 0.9
O=[N+]([O-])NC1=NCN(Cc2ccco2)CN1Cc1ccco1 | 6.4 | -2.7 | 1.0 | 3.0 | 3.6
CCCCn1c(=O)c(C=Nc2ccc(Cl)cc2)c(O)n(Cc2ccco2)c1=O | 6.3 | -3.9 | -2.1 | 26.1 | 8.5*
CC1(C)CC(n2[nH]c(=O)c3c2NC(=O)CSC3c2ccccc2)CCO1 (centres undefined) | -2.1 | -2.6 | 0.2 | -4.3 | 1.0
CC(C)n1c(=O)c(C=Nc2cccc([N+](=O)[O-])c2)c(O)n(CCc2ccccc2)c1=O | 5.4 | 2.0 | 5.1 | 26.8 | 6.5
Cc1ccc(OCC(=O)N2CCN(Cc3ccc4c(c3)OCO4)CC2)cc1C | 2.5 | 89.2* | 0.7 | 55.4 | 0.9
C/C(=N\NC(N)=O)c1c(O)n(C)c(=O)n(C)c1=O | 0.1 | -7.1 | 0.0 | -6.4 | -0.6
COC(=O)N(C)c1ccc(C(O)(C(=O)OC)C(F)(F)F)cc1 (centres undefined) | 1.3 | 87.0* | 0.2 | 4.9 | 0.0
CC1CCC(C(C)C)C(OP(N)(=O)c2ccccc2)C1 (centres undefined) | 0.8 | -1.4 | 1.2 | 36.7 | 0.4
Cc1nnc2n1-c1ccc(Cl)cc1C(c1ccccc1)=NC2 | 0.1 | . | . | -11.4 | .
COC(=O)C[C@]1(C(=O)OC)CN(C#N)N(c2ccc(Cl)cc2)C12c1ccccc1-c1ccccc12 | -0.3 | 100.4* | 0.5 | 21.7 | 5.9
O=c1[nH]c(=O)n(CCC2=CCCCC2)c(O)c1C=NCCN1CCNCC1 | 1.9 | 2.6 | 0.1 | 4.7 | 1.6
Cc1cccc(N=Cc2c(O)n(-c3ccccc3C)c(=O)[nH]c2=O)c1 | 1.5 | -3.5 | 0.8 | 10.2 | -0.8
COCCN1Cc2cc(=O)n3c([nH]c4ccccc43)c2C1=N | 1.6 | 8.3 | -1.1 | 26.1 | -0.9
CCCCC(C)C(OC(=O)CC(CC(=O)O)C(=O)O)C(CC(C)CC(O)CCCCC(O)CC(O)C(C)N)OC(=O)CC(CC(=O)O)C(=O)O (centres undefined) | 1.9 | -6.0 | 0.5 | -19.1 | -1.6
O=C1CN=C(c2ccccc2)c2ccccc2N1Cc1ccc(C(F)(F)F)cc1 | 4.2 | 5.5 | 1.6 | -1.3 | 1.6
CN(CCOc1ccc(C=C2C(=O)NC(=O)NC2=O)cc1)c1ccccn1 | -1.8 | 1.2 | -1.0 | -21.5 | 0.0
CCOP(=O)(OCC)C(NC(C)=O)C(Cl)(Cl)Cl (centres undefined) | 0.6 | -6.8 | 0.1 | 8.1 | 0.5
